Results on 8 molecules are retold here after ChEMBL document CHEMBL1122419, “alpha-Adrenergic activities of some substituted 2-(aminomethyl)imidazolines” (J Med Chem, 1983).

Experiment [1] concerns the target Adrenergic receptor alpha-2 (Rattus norvegicus) (UniProt P22086+P19328+P22909). The experiment is described as follows: Clonidine antagonistic activity against alpha-2 adrenergic receptor in isolated, field -simulated vas deferens from rats. In kind it is functional. Summed up: (§1)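 Field-stimulated vas deferens from Sprague-Dawley rats (250-350 g). pA2 estimated from one or two test-compound concentrations, with at least three tissues per concentration. Agonist challenged was clonidine for α2 and methoxamine for α1.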

For experiment [2], the target named is T1, Adrenergic receptor alpha-1 (Rattus norvegicus, UniProt P15823+P23944+P43140).
T1 sequence (P15823 whole entry): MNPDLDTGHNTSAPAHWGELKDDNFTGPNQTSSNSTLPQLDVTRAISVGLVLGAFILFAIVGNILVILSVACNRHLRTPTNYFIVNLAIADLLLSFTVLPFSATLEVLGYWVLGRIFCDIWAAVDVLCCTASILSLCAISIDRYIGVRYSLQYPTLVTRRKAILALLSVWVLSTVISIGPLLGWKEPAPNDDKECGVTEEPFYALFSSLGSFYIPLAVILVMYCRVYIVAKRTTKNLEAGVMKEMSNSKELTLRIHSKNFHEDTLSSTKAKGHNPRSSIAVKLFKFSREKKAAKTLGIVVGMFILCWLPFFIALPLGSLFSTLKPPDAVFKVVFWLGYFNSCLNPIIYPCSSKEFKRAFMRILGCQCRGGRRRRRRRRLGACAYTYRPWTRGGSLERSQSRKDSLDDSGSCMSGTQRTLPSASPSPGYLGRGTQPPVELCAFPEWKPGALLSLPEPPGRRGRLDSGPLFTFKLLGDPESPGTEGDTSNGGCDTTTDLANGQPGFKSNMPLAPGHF
T1 sequence (P23944 whole entry): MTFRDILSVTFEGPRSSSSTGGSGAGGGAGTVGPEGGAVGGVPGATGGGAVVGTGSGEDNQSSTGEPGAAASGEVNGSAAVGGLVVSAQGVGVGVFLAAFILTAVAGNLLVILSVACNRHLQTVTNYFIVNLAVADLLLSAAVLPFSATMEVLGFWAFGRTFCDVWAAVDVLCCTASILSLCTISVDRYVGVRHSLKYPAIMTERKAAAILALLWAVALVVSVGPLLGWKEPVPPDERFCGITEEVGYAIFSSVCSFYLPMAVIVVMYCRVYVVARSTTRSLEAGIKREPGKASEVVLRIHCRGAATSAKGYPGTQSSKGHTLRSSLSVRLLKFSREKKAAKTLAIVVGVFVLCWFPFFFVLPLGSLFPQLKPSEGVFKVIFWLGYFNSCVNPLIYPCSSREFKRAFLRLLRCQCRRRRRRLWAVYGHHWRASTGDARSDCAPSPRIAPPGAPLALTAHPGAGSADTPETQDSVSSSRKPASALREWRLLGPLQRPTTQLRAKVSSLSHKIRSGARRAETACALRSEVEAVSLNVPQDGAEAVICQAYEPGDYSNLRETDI
T1 sequence (P43140 whole entry): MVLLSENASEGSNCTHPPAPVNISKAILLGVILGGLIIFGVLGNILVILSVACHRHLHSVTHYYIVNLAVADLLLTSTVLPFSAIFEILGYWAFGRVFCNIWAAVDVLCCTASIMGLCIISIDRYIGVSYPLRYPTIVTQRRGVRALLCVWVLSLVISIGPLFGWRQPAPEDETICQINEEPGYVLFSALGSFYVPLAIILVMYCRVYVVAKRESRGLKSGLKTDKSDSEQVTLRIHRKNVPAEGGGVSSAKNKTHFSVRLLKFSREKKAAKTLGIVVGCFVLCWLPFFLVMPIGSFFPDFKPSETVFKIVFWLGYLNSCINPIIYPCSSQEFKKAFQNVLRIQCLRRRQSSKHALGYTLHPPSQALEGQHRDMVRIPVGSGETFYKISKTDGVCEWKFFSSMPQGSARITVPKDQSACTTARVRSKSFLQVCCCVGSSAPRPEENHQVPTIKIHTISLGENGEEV
The experiment is described as follows: Methoxamine antagonistic activity against alpha-1 adrenergic receptor in isolated, field -simulated vas deferens from rats. In kind it is functional, tissue-based. The method, boiled down:
as §1

For experiment [3], the target named is T2, Adrenergic receptor alpha-2 (Rattus norvegicus, UniProt P22086+P19328+P22909).
T2 sequence (P22086 whole entry): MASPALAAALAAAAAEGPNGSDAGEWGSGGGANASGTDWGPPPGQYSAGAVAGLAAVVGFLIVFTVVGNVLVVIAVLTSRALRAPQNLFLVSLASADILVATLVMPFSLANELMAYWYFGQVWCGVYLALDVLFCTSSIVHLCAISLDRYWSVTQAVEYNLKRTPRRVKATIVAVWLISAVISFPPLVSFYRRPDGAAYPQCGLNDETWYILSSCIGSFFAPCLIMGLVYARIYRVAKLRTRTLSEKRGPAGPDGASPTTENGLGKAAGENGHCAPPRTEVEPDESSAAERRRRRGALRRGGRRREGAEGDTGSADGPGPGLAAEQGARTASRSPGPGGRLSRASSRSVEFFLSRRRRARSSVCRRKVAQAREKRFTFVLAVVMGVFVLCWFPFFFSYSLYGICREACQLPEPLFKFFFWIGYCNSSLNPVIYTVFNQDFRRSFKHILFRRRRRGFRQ
T2 sequence (P19328 whole entry): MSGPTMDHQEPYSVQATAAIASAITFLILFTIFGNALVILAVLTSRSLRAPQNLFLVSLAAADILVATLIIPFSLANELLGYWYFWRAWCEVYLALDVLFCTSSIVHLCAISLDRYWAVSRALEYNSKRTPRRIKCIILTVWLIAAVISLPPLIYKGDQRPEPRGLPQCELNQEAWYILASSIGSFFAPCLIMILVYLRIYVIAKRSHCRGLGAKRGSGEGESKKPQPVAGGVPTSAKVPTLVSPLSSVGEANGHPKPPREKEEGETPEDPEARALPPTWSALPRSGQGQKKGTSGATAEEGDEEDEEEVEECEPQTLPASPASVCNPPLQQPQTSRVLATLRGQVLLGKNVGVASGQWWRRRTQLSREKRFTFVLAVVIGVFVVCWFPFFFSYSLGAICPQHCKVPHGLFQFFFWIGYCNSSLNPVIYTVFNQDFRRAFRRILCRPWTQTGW
T2 sequence (P22909 whole entry): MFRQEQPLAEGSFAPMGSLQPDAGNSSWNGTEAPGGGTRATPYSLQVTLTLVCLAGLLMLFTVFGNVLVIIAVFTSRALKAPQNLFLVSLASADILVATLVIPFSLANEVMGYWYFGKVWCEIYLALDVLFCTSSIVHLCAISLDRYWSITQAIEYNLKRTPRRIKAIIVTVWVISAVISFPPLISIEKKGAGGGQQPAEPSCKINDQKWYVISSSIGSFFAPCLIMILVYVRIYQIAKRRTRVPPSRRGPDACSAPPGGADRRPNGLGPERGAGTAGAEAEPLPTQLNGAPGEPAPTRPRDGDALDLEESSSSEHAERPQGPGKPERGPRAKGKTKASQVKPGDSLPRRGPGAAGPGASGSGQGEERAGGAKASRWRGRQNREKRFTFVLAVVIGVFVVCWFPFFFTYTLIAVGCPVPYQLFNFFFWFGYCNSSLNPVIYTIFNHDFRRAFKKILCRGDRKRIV
The experiment is described as follows: Agonistic activity against alpha alpha-2 adrenergic receptor in isolated, field -simulated vas deferens from rats. The format is functional.

The target of experiment [4] is T1, Adrenergic receptor alpha-1. The experiment is described as follows: Agonist activity against alpha-1 adrenergic receptor from rat vas deferens. The format is functional.
The target in experiment [5] is T2, Adrenergic receptor alpha-2. Briefly: Agonistic activity against alpha-2 adrenergic receptor in isolated, field -simulated vas deferens from rats. In kind it is functional. The method, boiled down: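 Field-stimulated vas deferens from Sprague-Dawley rats (250-350 g), pretreated with prazosin (78 nM). α2 agonism scored as inhibition of stimulation-induced contractions. […] Agonist activity confirmed by complete reversal of the inhibition by rauwolscine (280 nM).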

The target in experiment [6] is T3, Alpha-2A adrenergic receptor (Bos taurus, UniProt Q28838).
T3 sequence (Q28838 whole entry): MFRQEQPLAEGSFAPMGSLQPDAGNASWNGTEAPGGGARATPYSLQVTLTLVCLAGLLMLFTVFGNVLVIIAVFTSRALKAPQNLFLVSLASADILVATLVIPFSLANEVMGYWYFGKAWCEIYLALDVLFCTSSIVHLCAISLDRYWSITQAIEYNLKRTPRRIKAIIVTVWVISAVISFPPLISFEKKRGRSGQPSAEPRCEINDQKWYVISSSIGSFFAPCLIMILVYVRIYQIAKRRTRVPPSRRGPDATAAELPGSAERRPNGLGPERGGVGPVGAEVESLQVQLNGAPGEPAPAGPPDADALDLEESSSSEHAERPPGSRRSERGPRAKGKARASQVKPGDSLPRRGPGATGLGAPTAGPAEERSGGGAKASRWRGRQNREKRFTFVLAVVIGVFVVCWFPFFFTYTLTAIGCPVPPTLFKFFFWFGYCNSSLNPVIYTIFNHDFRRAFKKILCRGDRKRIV
Briefly: Binding affinity against alpha-2 adrenergic receptor from calf cerebral cortex, using [3H]clonidine as the radioligand. The format is tissue-based.

`Cc1ccc(N(CC2=NCCN2)c2cccc(O)c2)cc1`: the pA2 in experiment [1] was 7.8.

On to `Cc1ccc(N(CC2=NCCN2)c2ccccc2)cc1`, for which the pA2 in experiment [1] is 7.5; in experiment [2] it was 7.6. Further, the EC50 in experiment [3] and in experiment [4] was more than 1 µM each time.

Consider `Clc1ccccc1NCC1=NCCN1`, for which the EC50 is 0.053 µM in experiment [5] and 0.05 µM in experiment [4].

Take `Oc1cccc(NCC2=NCCN2)c1`: the Ki in experiment [6] worked out at 0.0071 µM. Further, the EC50 in experiment [3] is 0.074 µM; in experiment [4] it was 0.061 µM.

As to `Cc1ccc(N(C)CC2=NCCN2)cc1`, the pA2 in experiment [1] was 7. This molecule yielded a Ki in experiment [6] of 0.0033 µM. The EC50 in experiment [3] was more than 2 µM; in experiment [4], 0.3 µM.

In experiment [1], `CCN(CC1=NCCN1)c1ccc(C)cc1` came in with a pA2 of 7.1. This molecule showed a Ki in experiment [6] of 0.014 µM. Further, the EC50 in experiment [3] is more than 1 µM; in experiment [4], 1.6 µM.

Regarding `Cc1ccc(N(CC2=NCCN2)C2CCCCC2)cc1`, the pA2 was 6.5 in experiment [1] and 6 in experiment [2]. This molecule yielded a Ki in experiment [6] of 0.07 µM. In addition, the EC50 in experiment [3] and in experiment [4] was more than 1 µM throughout.

In experiment [1], `Cc1ccc(NCC2=NCCN2)cc1` gave a pA2 of 5.6. The affinity in experiment [6] corresponds to a Ki of 0.014 µM. Moreover, the EC50 is more than 2 µM in experiment [3] and 0.34 µM in experiment [4].
